According to ChEMBL document CHEMBL4138252, “Novel Polyamine-Naphthalene Diimide Conjugates Targeting Histone Deacetylases and DNA for Cancer Phenotype Reprogramming” (ACS Med Chem Lett, 2017):
Calls of active or inactive are those of the source. No cut-off for these calls is given here.

Columns and labels:
U-87 MG = experiment: Growth inhibition of human U87 cells after 48 hrs by alamar blue assay; type: functional, U-87MG ATCC
How it was run: (§1)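 Growth inhibition in U87, HCT116 and A549 cells at 0.2, 1 and 5 μM. GI50 is derived from the inhibitory dose–response curve.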

dsDNA [1] = experiment: Stabilization of 5'6FAM/3'Dabcyl-labelled double stranded DNA (unknown origin) assessed as change in melting temperature at 0.75 uM by fluorescence assay; type: nucleic-acid assay
How it was run: (§2)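 Thermal stabilization of dsDNA or G-quadruplex DNA is measured as ΔTm at 0.75 and 2.5 μM compound.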

A549 [2] = experiment: (§3) Inhibition of TGFbeta1-induced epithelial-mesenchymal transition in human A549 cells assessed as down regulation of VIM expression at 5 uM treated for 24 hrs in presence of TGFbeta1 followed by addition of fresh media containing compounds for 24 hrs by SYBR-green dye based RT-PCR analysis relative to control; type: functional
How it was run: (§4)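 A549 cells are stimulated with TGF-β1, alone or combined with 5 μM compound. CDH1 and VIM expression is measured and compared with control and with TGF-β1 alone.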

[3] = molecular target: T1, Histone deacetylase (Homo sapiens) (UniProt Q13547+O15379+Q9UBN7+Q92769+Q9UQL6+Q8WUI4+Q9BY41+Q96DB2+P56524+Q9UKV0+Q969S8); experiment: Inhibition of HDAC in human A549 cells assessed as increase in acetylated H4 level at 5 uM after 24 hrs by Western blot analysis relative to control; type: cell-based
How it was run: (§5)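 A549 cells are treated 24 h at 5 μM. Global histone H3 and H4 lysine acetylation is detected by Western blotting.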

Histone deacetylase 1 = Histone deacetylase 1 (Homo sapiens, UniProt Q13547); experiment: Inhibition of recombinant human C-terminal FLAG-His tagged HDAC1 (1 to 482 residues) expressed in Sf21 insect cells using RHK-K(Ac)-AMC as substrate by fluorescence assay
[4] = molecular target: T1, Histone deacetylase (Homo sapiens); experiment: Inhibition of HDAC in human A549 cells assessed as increase in acetylated H3 level at 5 uM after 24 hrs by Western blot analysis relative to control; type: cell-based; how it was run: as §5
[5] = molecular target: DNA polymerase I, thermostable (Thermus aquaticus) (UniProt P19821); experiment: Inhibition of Thermus aquaticus Taq-polymerase using pBR322 as substrate up to 40 uM by PCR analysis
Histone deacetylase = experiment: Inhibition of HDAC in human HeLa nuclear extract using Fluor de Lys as substrate by fluorimetric method; type: protein assay
A549 [6] = experiment: Suppression of TGFbeta1-induced cell proliferation in human A549 cells at 5 uM treated for 24 hrs in presence of TGFbeta1 followed by addition of fresh media containing compounds for 24 hrs by alamar blue assay relative to control; type: functional
How it was run: (§6)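 A549 cells stimulated with TGF-β1 get a 48 h-long 5 μM treatment. Percentage growth is evaluated according to NCI screening procedures, as mean value.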

A549 [7] = experiment: Antimigratory activity against human A549 cells assessed as reduction in cell migration towards wound area at 5 uM measured after 24 hrs by scratch wound-healing assay relative to control; type: functional; design: scale not given: the % may be the effect or the level left
How it was run: (§7)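 Scratch wound healing on A549 cells, with or without TGF-β1 stimulation. Repopulation of the wound area is read at 24 h postscratch.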

A549 [8] = experiment: Antimigratory activity against TGFbeta1-stimulated human A549 cells assessed as reduction in cell migration towards wound area at 5 uM treated for 24 hrs in presence of TGFbeta1 followed by addition of fresh media containing compounds for 24 hrs by scratch wound-healing assay relative to control; type: functional; how it was run: as §7
Quadruplex DNA [9] = experiment: Stabilization of 3'-6FAM/5'-Dabcyl-labelled human telomeric 22 G-quadruplex DNA assessed as change in melting temperature at 0.75 uM by fluorescence assay; type: nucleic-acid assay; how it was run: as §2
HCT-116 [10] = experiment: Inhibition of epithelial-mesenchymal transition in human HCT116 cells assessed as down regulation of VIM expression at 5 uM after 48 hrs by SYBR-green dye based RT-PCR analysis relative to control; type: functional
How it was run: (§8)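 HCT116 and A549 cells are treated 48 h with 5 μM. CDH1 and VIM expression is measured against untreated control. Data are mean ± SEM of four independent experiments.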

Histone deacetylase 2 = Histone deacetylase 2 (Homo sapiens, UniProt Q92769); experiment: Inhibition of recombinant human C-terminal GST-tagged HDAC2 (1 to 488 residues) expressed in baculovirus infected Sf21 insect cells using RHK-K(Ac)-AMC as substrate measured after 30 mins by fluorescence assay
A549 [11] = experiment: Inhibition of epithelial-mesenchymal transition in human A549 cells assessed as down regulation of VIM expression at 5 uM after 48 hrs by SYBR-green dye based RT-PCR analysis relative to control; type: functional; how it was run: as §8
Histone deacetylase 4 = Histone deacetylase 4 (Homo sapiens, UniProt P56524); experiment: Inhibition of recombinant human N-terminal GST-tagged/C-terminal His-tagged HDAC4 (627 to 1084 residues) expressed in baculovirus infected Sf21 insect cells using (Boc-Lys(trifluoroacetyl)-AMC) as substrate by fluorescence assay
HCT-116 [12] = experiment: Inhibition of epithelial-mesenchymal transition in human HCT116 cells assessed as upregulation of CDH1 expression at 5 uM after 48 hrs by SYBR-green dye based RT-PCR analysis relative to control; type: functional; how it was run: as §8
A549 [13] = experiment: as §3, with “upregulation” for “down regulation”, “CDH1” for “VIM”; type: functional; how it was run: as §4
A549 [14] = experiment: Suppression of TGFbeta1-induced cell proliferation in human A549 cells assessed as reduction in cell growth at 5 uM treated for 24 hrs in presence of TGFbeta1 followed by addition of fresh media containing compounds for 24 hrs by alamar blue assay relative to control; type: functional; design: scale not given: the % may be the effect or the level left; how it was run: as §6
A549 [15] = experiment: Inhibition of epithelial-mesenchymal transition in human A549 cells assessed as upregulation of CDH1 expression at 5 uM after 48 hrs by SYBR-green dye based RT-PCR analysis relative to control; type: functional; how it was run: as §8
A549 [16] = experiment: Growth inhibition of human A549 cells after 48 hrs by alamar blue assay; type: functional; details: for GI50: A549, 48 h; how it was run: as §1
[17] = molecular target: T2, Protein deacetylase HDAC6 (Homo sapiens, UniProt Q9UBN7); experiment: Inhibition of recombinant human N-terminal GST-tagged HDAC6 (1 to 1215 residues) expressed in baculovirus infected Sf21 insect cells using RHKKAc as substrate by fluorescence assay
T2 sequence (Q9UBN7 whole entry): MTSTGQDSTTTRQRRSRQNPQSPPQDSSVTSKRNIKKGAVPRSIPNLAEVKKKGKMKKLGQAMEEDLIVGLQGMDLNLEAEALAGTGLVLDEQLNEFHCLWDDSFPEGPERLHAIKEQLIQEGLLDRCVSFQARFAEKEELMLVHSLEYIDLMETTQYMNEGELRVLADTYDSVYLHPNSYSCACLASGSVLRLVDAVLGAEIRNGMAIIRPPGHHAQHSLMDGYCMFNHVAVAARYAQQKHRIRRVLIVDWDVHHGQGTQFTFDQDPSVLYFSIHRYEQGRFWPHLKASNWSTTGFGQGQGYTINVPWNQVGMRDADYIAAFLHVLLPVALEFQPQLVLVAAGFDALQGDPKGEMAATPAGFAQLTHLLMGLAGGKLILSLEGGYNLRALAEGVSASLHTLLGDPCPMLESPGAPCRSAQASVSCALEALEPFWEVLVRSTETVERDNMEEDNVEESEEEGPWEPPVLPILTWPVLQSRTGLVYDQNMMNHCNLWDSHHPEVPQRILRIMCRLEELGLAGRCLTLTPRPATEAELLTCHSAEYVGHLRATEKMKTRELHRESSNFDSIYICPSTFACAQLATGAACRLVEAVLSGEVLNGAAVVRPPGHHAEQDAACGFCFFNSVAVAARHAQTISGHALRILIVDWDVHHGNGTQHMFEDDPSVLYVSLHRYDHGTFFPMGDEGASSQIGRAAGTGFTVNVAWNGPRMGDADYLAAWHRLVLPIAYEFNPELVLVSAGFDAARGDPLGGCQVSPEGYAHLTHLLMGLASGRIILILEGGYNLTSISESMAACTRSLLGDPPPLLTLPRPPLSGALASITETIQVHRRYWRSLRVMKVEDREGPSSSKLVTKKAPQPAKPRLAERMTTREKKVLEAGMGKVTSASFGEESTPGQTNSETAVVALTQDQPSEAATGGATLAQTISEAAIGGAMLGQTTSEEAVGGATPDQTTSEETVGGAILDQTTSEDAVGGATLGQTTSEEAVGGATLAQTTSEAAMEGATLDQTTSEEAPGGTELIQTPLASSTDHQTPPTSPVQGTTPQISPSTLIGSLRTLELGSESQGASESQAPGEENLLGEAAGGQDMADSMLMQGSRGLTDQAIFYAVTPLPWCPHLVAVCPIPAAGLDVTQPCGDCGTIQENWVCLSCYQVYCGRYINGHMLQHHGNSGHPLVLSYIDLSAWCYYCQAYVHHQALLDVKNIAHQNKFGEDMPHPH

HCT-116 [18] = experiment: Growth inhibition of human HCT116 cells after 48 hrs by alamar blue assay; type: functional; details: for GI50: HCT-116, 48 h; how it was run: as §1
Quadruplex DNA [19] = experiment: Stabilization of 3'-6FAM/5'-Dabcyl-labelled human telomeric 22 G-quadruplex DNA assessed as change in melting temperature at 2.5 uM by fluorescence assay; type: nucleic-acid assay; how it was run: as §2
dsDNA [20] = experiment: Stabilization of 5'6FAM/3'Dabcyl-labelled double stranded DNA (unknown origin) assessed as change in melting temperature at 2.5 uM by fluorescence assay; type: nucleic-acid assay; how it was run: as §2

DNA polymerase I, thermostable (Thermus aquaticus), sequence (P19821 whole entry): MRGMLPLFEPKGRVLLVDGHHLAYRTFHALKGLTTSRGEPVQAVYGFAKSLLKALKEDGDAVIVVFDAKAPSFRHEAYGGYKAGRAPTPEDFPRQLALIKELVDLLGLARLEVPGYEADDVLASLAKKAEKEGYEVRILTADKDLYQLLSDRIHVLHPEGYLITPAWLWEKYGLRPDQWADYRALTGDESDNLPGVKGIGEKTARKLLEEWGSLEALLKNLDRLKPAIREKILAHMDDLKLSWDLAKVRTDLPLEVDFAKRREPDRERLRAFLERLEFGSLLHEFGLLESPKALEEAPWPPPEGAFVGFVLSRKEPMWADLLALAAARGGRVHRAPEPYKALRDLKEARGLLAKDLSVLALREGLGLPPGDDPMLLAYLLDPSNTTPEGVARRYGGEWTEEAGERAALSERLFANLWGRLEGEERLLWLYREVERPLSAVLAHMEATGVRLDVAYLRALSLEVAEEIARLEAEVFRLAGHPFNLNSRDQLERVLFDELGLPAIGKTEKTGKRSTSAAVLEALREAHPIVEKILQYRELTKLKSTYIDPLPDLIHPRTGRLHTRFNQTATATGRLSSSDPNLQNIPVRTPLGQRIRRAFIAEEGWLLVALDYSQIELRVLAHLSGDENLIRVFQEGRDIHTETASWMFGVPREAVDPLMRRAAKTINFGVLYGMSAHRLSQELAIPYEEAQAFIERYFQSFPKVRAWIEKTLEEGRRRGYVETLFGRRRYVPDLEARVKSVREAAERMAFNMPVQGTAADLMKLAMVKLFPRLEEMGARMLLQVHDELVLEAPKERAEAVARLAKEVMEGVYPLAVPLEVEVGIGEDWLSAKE
Histone deacetylase 2, sequence (Q92769 whole entry, the tested form may be a part): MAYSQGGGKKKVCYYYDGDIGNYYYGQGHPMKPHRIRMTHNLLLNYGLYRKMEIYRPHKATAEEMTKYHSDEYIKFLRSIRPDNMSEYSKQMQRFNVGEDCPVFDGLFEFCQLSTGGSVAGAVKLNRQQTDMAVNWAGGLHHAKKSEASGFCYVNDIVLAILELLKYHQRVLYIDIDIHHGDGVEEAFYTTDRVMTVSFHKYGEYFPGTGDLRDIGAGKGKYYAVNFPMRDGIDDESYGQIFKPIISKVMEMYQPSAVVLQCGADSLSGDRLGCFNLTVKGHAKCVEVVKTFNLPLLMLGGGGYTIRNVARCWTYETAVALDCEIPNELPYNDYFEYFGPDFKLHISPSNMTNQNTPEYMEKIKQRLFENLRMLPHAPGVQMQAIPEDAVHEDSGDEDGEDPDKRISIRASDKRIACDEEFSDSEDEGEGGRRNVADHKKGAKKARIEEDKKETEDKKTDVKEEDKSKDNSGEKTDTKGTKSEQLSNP
Histone deacetylase 4, sequence (P56524 whole entry, the tested form may be a part): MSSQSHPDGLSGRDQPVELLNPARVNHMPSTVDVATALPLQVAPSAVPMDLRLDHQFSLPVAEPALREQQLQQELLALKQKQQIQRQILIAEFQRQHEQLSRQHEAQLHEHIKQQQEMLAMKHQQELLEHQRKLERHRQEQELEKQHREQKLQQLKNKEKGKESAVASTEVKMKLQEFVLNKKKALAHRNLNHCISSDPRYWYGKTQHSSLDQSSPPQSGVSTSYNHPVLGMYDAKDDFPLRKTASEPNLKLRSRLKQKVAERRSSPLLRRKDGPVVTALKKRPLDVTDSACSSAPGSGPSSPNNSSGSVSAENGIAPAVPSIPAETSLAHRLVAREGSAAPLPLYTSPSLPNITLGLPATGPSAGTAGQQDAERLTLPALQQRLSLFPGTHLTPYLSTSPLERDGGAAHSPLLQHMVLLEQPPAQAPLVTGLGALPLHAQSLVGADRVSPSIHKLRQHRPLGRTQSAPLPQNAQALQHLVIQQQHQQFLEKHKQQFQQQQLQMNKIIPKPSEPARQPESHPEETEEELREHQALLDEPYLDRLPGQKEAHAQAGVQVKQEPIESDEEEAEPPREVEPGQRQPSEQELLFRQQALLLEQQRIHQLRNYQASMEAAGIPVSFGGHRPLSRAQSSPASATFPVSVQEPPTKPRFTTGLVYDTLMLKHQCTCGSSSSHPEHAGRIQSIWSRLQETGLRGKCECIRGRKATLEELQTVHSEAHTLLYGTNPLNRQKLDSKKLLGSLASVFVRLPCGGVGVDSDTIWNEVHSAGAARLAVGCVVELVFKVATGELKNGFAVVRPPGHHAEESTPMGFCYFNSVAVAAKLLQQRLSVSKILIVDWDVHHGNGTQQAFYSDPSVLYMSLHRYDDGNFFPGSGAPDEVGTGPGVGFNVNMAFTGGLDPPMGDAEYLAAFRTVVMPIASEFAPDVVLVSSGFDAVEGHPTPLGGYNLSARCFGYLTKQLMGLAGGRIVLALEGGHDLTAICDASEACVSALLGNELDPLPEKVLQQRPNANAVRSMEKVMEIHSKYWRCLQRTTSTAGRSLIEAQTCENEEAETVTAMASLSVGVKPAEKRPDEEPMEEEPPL
Histone deacetylase 1, sequence (Q13547 whole entry, the tested form may be a part): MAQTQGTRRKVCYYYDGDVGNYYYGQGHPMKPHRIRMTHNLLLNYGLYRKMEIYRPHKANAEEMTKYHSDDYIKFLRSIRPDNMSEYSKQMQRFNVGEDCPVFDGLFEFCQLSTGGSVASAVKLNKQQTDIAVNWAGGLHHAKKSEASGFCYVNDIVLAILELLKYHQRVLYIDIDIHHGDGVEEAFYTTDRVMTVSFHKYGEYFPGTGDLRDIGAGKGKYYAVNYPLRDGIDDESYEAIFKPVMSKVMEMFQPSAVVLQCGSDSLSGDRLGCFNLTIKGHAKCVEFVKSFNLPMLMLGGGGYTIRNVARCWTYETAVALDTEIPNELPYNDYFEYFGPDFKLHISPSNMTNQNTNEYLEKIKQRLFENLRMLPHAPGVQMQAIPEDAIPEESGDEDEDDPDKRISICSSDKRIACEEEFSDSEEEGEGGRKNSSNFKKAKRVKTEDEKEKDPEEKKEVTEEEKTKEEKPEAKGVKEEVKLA

Compound | GI50 (U-87 MG) | ΔTm (dsDNA [1]) | IC50 (Histone deacetylase) | ΔTm (Quadruplex DNA [9]) | GI50 (A549 [16]) | GI50 (HCT-116 [18]) | ΔTm (Quadruplex DNA [19]) | ΔTm (dsDNA [20]) | other results
Cl.NCCCCNCCCCNCCCN1C(=O)c2ccc3c4c(ccc(c24)C1=O)C(=O)N(CCCCCC(=O)NO)C3=O | > 5 µM | 7.5 °C | 0.56 µM | 13.3 °C | > 5 µM | 3.08 µM |  |  | fold change (FC) (A549 [2]): 2.61; fold change (FC) [3]: 2; IC50 (Histone deacetylase 1): 4.12 µM; fold change (FC) [4]: 2; inhibition [5]: Active; fold change (FC) (A549 [6]): 1.38; Activity (A549 [7]): >80%; fold change (FC) (A549 [8]): 1.38; fold change (FC) (HCT-116 [10]): 0.44; IC50 (Histone deacetylase 2): 10.8 µM; fold change (FC) (A549 [11]): 0.68; IC50 (Histone deacetylase 4): 117 µM; fold change (FC) (HCT-116 [12]): 1.32; fold change (FC) (A549 [13]): 3.66; Activity (A549 [14]): 85%; fold change (FC) (A549 [15]): 1.28; IC50 [17]: 0.05 µM
Cl.NCCCNCCCNCCCN1C(=O)c2ccc3c4c(ccc(c24)C1=O)C(=O)N(CCCCCC(=O)NO)C3=O | > 5 µM | 5 °C | 0.37 µM | 9.9 °C | > 5 µM | 2.13 µM |  |  | inhibition [5]: Active
CN(C)c1ccc(Nc2c3ccc(NC(=O)CCN4CCCC4)cc3nc3cc(NC(=O)CCN4CCCC4)ccc23)cc1 |  | 0.5 °C |  | 11 °C |  |  | 28.3 °C | 5.3 °C | 
O=C(CCCCCN1C(=O)c2cccc3cccc(c23)C1=O)NO |  | 0.1 °C |  | 0.1 °C |  |  | 0.1 °C | 0.1 °C | growth inhibition (GI) (U-87 MG; U-87MG ATCC): Active; inhibition (HCT-116 [10]): inactive; inhibition (A549 [11]): inactive; inhibition (HCT-116 [12]): inactive; inhibition (A549 [15]): inactive; growth inhibition (GI) (A549 [16]): Active; growth inhibition (GI) (HCT-116 [18]): Active
Cl.NCCCNCCCCNCCCN1C(=O)c2ccc3c4c(ccc(c24)C1=O)C(=O)N(CCCCCC(=O)NO)C3=O |  | 3.5 °C | 0.52 µM | 4.5 °C |  |  | 10.9 °C | 8.1 °C | 

Now from value to molecule, other results behind:

GI50 (U-87 MG) | ΔTm (dsDNA [1]) | IC50 (Histone deacetylase) | ΔTm (Quadruplex DNA [9]) | GI50 (A549 [16]) | GI50 (HCT-116 [18]) | ΔTm (Quadruplex DNA [19]) | ΔTm (dsDNA [20]) | Compound | other results
 | 1 °C | 0.41 µM | 2.4 °C |  |  |  |  | Cl.NCCCNCCCN1C(=O)c2ccc3c4c(ccc(c24)C1=O)C(=O)N(CCCCCC(=O)NO)C3=O | 
 | 2 °C | 0.55 µM | 4.4 °C |  |  | 7.8 °C | 3.4 °C | Cl.NCCCNCCNCCCN1C(=O)c2ccc3c4c(ccc(c24)C1=O)C(=O)N(CCCCCC(=O)NO)C3=O | 
4.85 µM | 0.6 °C |  | 1.5 °C | > 5 µM | 4.39 µM |  |  | COc1ccccc1CNCCCN1C(=O)c2ccc3c4c(ccc(c24)C1=O)C(=O)N(CCCNCCCCNCCCN)C3=O | inhibition (HCT-116 [10]): inactive; inhibition (A549 [11]): inactive; inhibition (HCT-116 [12]): inactive; inhibition (A549 [15]): inactive
